Source: ChEMBL document CHEMBL4513216, “Probing the Open Global Health Chemical Diversity Library for Multistage-Active Starting Points for Next-Generation Antimalarials” (ACS Infect Dis, 2020)

assay: Toxicity liver stage against HepG2, at 10uM; format: cell-based; parameters: test concentration 10 uM, cell line HepG2-A16-CD81EGFP; conditions: human, HepG2-A16-CD81EGFP cells; read-out: INHIBITION
Summary of the method: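 Uninfected HepG2-A16-CD81EGFP cells, 3 × 10^3 per well, 1536-well, plated on prespotted compound at 10 μM final, parasite-free screening media added to match infected plates; puromycin 10 μM positive, DMSO 0.5% negative; run in parallel with 48 h PbLuc assay at 37 °C, 5% CO2; viability by CellTiter-Glo luminescence, normalized to controls.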

SMILES | cytotoxicity at 10 µM [%]
NC(=O)C1CCN(C(=O)CCSCc2ccccc2)CC1 | 4.22
Cn1c(CO[C@H]2CN(S(C)(=O)=O)C[C@H]2F)nc2ccccc21 | -0.714
CC(C)NC[C@H]1COCc2nc3cccnc3n21 | -5.38
CC(C)CC(=O)N1CCC2(CC1)[C@@H]1CN(C(=O)N(C)C)C[C@@H]1C(=O)N2C | 4.85
O=C(C1CCOCC1)N1CC[C@@H](O)[C@@H]1Cc1ccccc1 | 0.375
COc1ncnc2c1CCN(C(=O)NCc1cccc(F)c1)CC2 | -7.27
O=C(C1CCCO1)N1CC[C@@H]2CN(Cc3ccccc3)S(=O)(=O)[C@@H]2CC1 (stereo not given in full) | 12.9
O=C(N[C@@H]1CN(c2ncc(F)cn2)[C@@H]2COC[C@@H]21)c1cscn1 | -139
CN1CCC2(CC1)CN(C)C(=O)C[C@@H]2C(F)(F)F | -144
CN(C)Cc1nn(C)c2c1CCN(C(=O)c1cccnc1)C2 | 6.24
COc1cccc(N2CCN(CC(O)c3ccc(C)cc3)CC2)c1 (stereo not given) | -11.6
CC(C)c1noc(C2CCN(S(=O)(=O)c3cccs3)CC2)n1 | 1.47
Cc1ccccc1OC1CCN(CC(=O)Nc2cn(C)nc2C)CC1 | -0.0825
O=c1[nH]c2ccc(S(=O)(=O)N(CCO)Cc3ccncc3)cc2[nH]1 | 1.07
CCCN1CCCCCC1Cc1c(C(=O)NC)sc2ccccc12 (stereo not given) | 8.53
Cc1ccc2c(CC(=O)N3C[C@@H](O)[C@H](N(C)C)C3)coc2c1 | 10.4
CC(=O)N1CCC(c2cncc(N3CCCCCC3)n2)CC1 | 11.3
O=C(CC1CC1)N1CCC(O)(CN2CCN(c3ccccc3)CC2)C1 (stereo not given) | -11.2
Cn1nccc1CN1CCCC(COc2ccccc2F)C1 (stereo not given) | -9.54
COCC(=O)N1CCC(Cc2nccnc2-c2c(C)n[nH]c2C)C1 (stereo not given) | -11.7
CN(C)CC1(O)CCN(S(=O)(=O)c2ccc(Cl)cc2)C1 (stereo not given) | -13.9
Cc1ccsc1C(=O)N1CCCC(c2[nH]ncc2S(C)(=O)=O)C1 (stereo not given) | -5.39

SMILES | cytotoxicity at 10 µM [%]
Nc1ncnc2c1ncn2[C@H]1CCN(Cc2ccsc2)CC[C@@H]1O | -4.25
CCOCC1CCN(C(=O)C(c2c(F)cccc2F)N(C)C)CC1 (stereo not given) | -3.12
CN(Cc1nnnn1C1CC1)CC1COc2ccccc2O1 (stereo not given) | -5.79
Cc1nc(-c2cc(C(=O)NC(C)(C(=O)O)C(C)C)co2)cs1 (stereo not given) | 1.84
OCCCNc1cccc(COC2CCCCC2)c1 | -0.23
COCCCN1CCN(CC2CCCO2)CC1 (stereo not given) | -13.5
O=C1NCCCCC1NC(=O)N1CCc2ccccc21 (stereo not given) | -0.734
Cc1nn(C)c(C)c1C1COCCN1C(=O)NC1CC1 (stereo not given) | 3.21
O=C(c1sccc1-n1cnnn1)N1CCCCC1 | 6.56
CCn1cnnc1CNC(=O)N1CCOC(c2ccccc2Cl)C1 (stereo not given) | 9.32
Cc1ccccc1N1CCN(CCS(=O)(=O)c2ccc(Br)cc2)CC1 | 18.7
CCn1nc(C)c(C(=O)N2CCC(Nc3ccc(C)nn3)CC2)c1C | 4.13
COc1ccc2oc(C(C)NC(=O)NCc3noc(C)n3)c(C)c2c1 (stereo not given) | 5.08
Cc1nnc(NC(=O)CN2CCc3c(nc(C(C)C)n3C)C2)s1 | -1.94
C1CCC(NC2CCCN(Cc3noc(C4CC4)n3)C2)C1 (stereo not given) | -5.05
COc1cc(NC(=O)c2ccc(F)cc2Cl)c(C(=O)N(C)C)cc1OC | -11.1
CC(C)CNC(=O)c1ccc(NC(=O)NC(C)(C)CO)cc1Cl | 6.27
CCn1nc(C)cc1C(=O)NCc1nc(C)no1 | 0.304
COc1ccc(C)cc1-n1ccc(C(=O)NCC2CCCOC2)n1 (stereo not given) | -2.51
Cn1nnnc1SCC1Cc2ccccc2O1 (stereo not given) | 14.9
COCCN(C)c1cnn(C)c(=O)c1Br | 1.09
O=C(NCc1csc(Br)c1)Nc1cn[nH]c1 | 2.1

SMILES | cytotoxicity at 10 µM [%]
O=C(NCc1cccnc1N1CCCCC1)c1ccc2[nH]nnc2c1 | -1.19
COc1cc(CNC(C)Cn2ccnc2)cc2c1OCCO2 (stereo not given) | -94.1
CCNC(=O)c1cnc(Cc2ccc(F)cc2)s1 | 4.44
CC(CNC(=O)c1ccc(Cl)cc1I)N1CCCC1 (stereo not given) | -5.69
CN(C)c1cc(C(=O)NCCc2nnc(-c3ccco3)[nH]2)ccn1 | -0.653
CN(C)C(=O)Cc1nc(CN2CCOC(Cn3cccn3)C2)cs1 (stereo not given) | 0.743
CN(Cc1nccn1CC(F)(F)F)C(=O)c1ccc(F)cc1F | 3.3
NC(=O)C(CNC(=O)COCC(F)(F)F)Cc1ccc(F)cc1 (stereo not given) | -5.36
Cc1ncsc1C(=O)Nc1cccc(OCC(F)F)n1 | -1.4
CN(Cc1ccc(Cl)s1)C1CCCN(c2cccnn2)C1 (stereo not given) | -4.27
c1cnc(N2CCCC3(COCCN(c4nncs4)C3)C2)cn1 (stereo not given) | 1.77
Cc1cn2c(=O)c(-c3ccnc(N[C@@H]4CCOC4)n3)cnc2s1 | -9.19
CC(=O)N1CCC(n2ccc(-c3cnc(N4CCOCC4)nc3)n2)CC1 | -10.4
OCC1(O)CCN(c2ccnc3c(C(F)(F)F)cccc23)CC1 | -14.8
CCCc1ncc(CN(C)C2CCCN(CCc3ccccc3)C2)cn1 (stereo not given) | 0.301
Cc1nc(CN2CCN(c3cc(CCN)ncn3)CC2)cs1 | -145
CSCCCNC(=O)C(c1cccc(F)c1)N(C)C (stereo not given) | 0.28
O=C(CN1CC(c2ccccc2)CC1=O)NCc1cc2n(n1)CCNC2 (stereo not given) | 1.05
Cc1cc(NCCc2cnccn2)nc(-c2ccccc2O)n1 | 10.9
CCOC(=O)N1CCCC2(CCN(Cc3ccccc3C#N)C2)C1 (stereo not given) | 3.37
CC1=C(C(=O)N(C)Cc2n[nH]c3c2CCCCC3)C(C)NC(=O)N1 (stereo not given) | -0.178
CCOCC1CCN(C(=O)C(c2ccc(F)cc2)N(C)C)CC1 (stereo not given) | 1.31

SMILES | cytotoxicity at 10 µM [%]
CC(=O)N1C[C@H](NS(=O)(=O)N2CCOCC2)[C@@H](c2ccc(C)o2)C1 | -1.43
CCCc1nc(C)cc(NC(C)Cc2cnccn2)n1 (stereo not given) | -0.166
O=C(O)c1ccc(CNC(=O)C2CCN(C(=O)C3CCC3)CC2)s1 | 0.993
NC(=O)NCC(=O)N1CCCC(c2nccn2CC2CCC2)C1 (stereo not given) | -4.59
Cc1ccsc1S(=O)(=O)N1CCc2c(c(C(=O)O)nn2CC2CC2)C1 | -0.714
Cc1cc(-c2nn(C)c(Cl)c2CN2CCOC(C(=O)O)C2)no1 (stereo not given) | 4.04
Cn1ncc(C2CC(=O)NCc3nc4ccccn4c32)c1C1CC1 (stereo not given) | 6.9
Cc1cc(N[C@H](CO)COCc2ccccc2)n2nc(C)cc2n1 | 0.324
CCOC(=O)N1CCC(NC(C)c2ccccc2-n2cccn2)CC1 (stereo not given) | -7.28
O=C(NCc1nc(C2CCCCC2)no1)C1CC(=O)N(C2CCCC2)C1 (stereo not given) | 0.761
N#Cc1cccc(N2CCC3(CCC(=O)N(CCCO)C3)CC2)n1 | 2.11
Cc1c[nH]c(CN(C)C(=O)c2ccc(CSc3nnc[nH]3)o2)n1 | 1.12
CN1CCCN(CC(=O)N2CCc3[nH]c(-c4ccccc4)nc3C2)CC1 | -0.0342
CC(O)c1cn(C2CCN(C(=O)C3(C)CCN(C)CC3)CC2)nn1 (stereo not given) | -0.293
N#Cc1cccc(N2CCC3(CCC(=O)N(CC(N)=O)C3)CC2)n1 | 3.14
CN(C)C(=O)N1CCn2nc(CNC(=O)CCC(F)(F)F)cc2C1 | 5.6
NC(=O)c1cc(C2CCCN(C(=O)CCc3cccs3)C2)n[nH]1 (stereo not given) | 2.33
Cc1csc(N2CCN(C(=O)C(C(C)C)n3cncn3)CC2)n1 (stereo not given) | -13.1
CC(C)c1nnc2n1CCN(Cc1nc(-c3ccoc3)no1)C2 | -3.69
Cc1cc(C(=O)NCc2ccnc(N3CCN(C)CC3)c2)no1 | -6.63
Cc1nc2ccccc2c(=O)n1CCC(=O)N1CCCC1 | -10
COc1ccc(NC(=O)N(C)Cc2ccsc2)cn1 | -2.36

SMILES | cytotoxicity at 10 µM [%]
CCNc1cc2c(nn1)CCN(C(=O)CC1CCCC1)C2 | -3.87
CCNc1cc2c(nn1)CCN(C(=O)c1cc3ccccc3o1)C2 | 3.88
Cn1ccc(C(=O)NCc2ccc(N3CCCCCC3)nc2)cc1=O | -3.18
COCCc1noc(CN2CCCC2c2c(C)nn(C)c2OC)n1 (stereo not given) | -2.36
CCn1cnnc1CNC(=O)N1CCC(O)CC1 | -4.86
O=C(NCCc1ccc(Cl)s1)N1CCS(=O)(=O)CC1 | 1.92
Cc1ccccc1OCC(O)CN1CCC(Cn2cccn2)CC1 (stereo not given) | -0.972
Cc1ccc(F)c(S(=O)(=O)NCc2cccc(C(=O)N3CCCC3)c2)c1 | -11.1
Cc1cnn(CC2CCCN2C(=O)c2ccc3[nH]c(=O)[nH]c3c2)c1 (stereo not given) | -3.98
CCn1cc(NC(=O)NCCN2CCc3ccccc3C2)cn1 | -2.87
Cc1nc(C)n(C2CCCN(C(=O)c3cccnc3NC(C)C)C2)n1 (stereo not given) | -2.28
CN(C)c1ncccc1C(=O)N1CCCN(c2cccnn2)CC1 | 9.41
Cc1nc(CN(C)C2CCN(CC(=O)N3CCOCC3)C2)no1 (stereo not given) | -4.91
O=C([C@H]1CCCO1)N1CCC2(CC1)CNCc1ccccc12 | -2.57
CS(=O)(=O)N1CC2(CCN(C(=O)c3ccncc3)CC2)c2ccccc21 | 2.23
O=S(=O)(C1CC1)N1CC[C@]2(C[C@@H](Oc3ccccn3)CO2)C1 | -10.4
CCS(=O)(=O)N1CCO[C@H]2[C@H](Oc3ncccc3F)CC[C@@H]21 | 2.63
CC(=O)N1[C@H](CN(C)C)C[C@@H]2CN(C(=O)c3ccno3)CC[C@@H]21 | 4.35
O=C(C1CC=CC1)N1CCC2(CCN(Cc3ccccn3)C2=O)C1 (stereo not given) | 0.908
CN(Cc1ccco1)[C@@H]1CN(Cc2ccsc2)C[C@@H]2CCCO[C@@H]21 | 9.59
CN(C)C(=O)CN1C(=O)CCC12CCN(Cc1ccsc1)CC2 | -3.13
O=C(c1c[nH]c(=O)cn1)N1C[C@H]2CC[C@@H](C1)N(Cc1ccccc1)C2 | -126
